From ChEMBL document CHEMBL1123985, “Oral absorption of cephalosporin antibiotics. 1. Synthesis, biological properties, and oral bioavailability of 7-(arylacetamido)-3-chloro cephalosporins in animals” (J Med Chem, 1988)
≈ marks a conversion by molar mass, not a printed value.

Columns and labels:
[1] = Area under plasma concentration vs time curve observed in Rhesus monkeys after, iv administration of single 30 mg/kg dose; assay type: ADME, organism-based, Macaca mulatta; design: dose 30 mg/kg, route intravenous; settings: rhesus monkey
How it was run: (§1)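 Rhesus monkeys, adult males, six animals per compound, each given drug orally and iv; fasted overnight. Single 30 mg/kg solution doses, by nasogastric tube (in water) or saphenous vein (in isotonic lactated Ringer). Plasma sampled at intervals, frozen at -70 °C, antibacterial activity by microbiological assay. AUC in μg min/mL; oral bioavailability from oral vs iv AUC.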

[2] = Area under plasma concentration vs time curve observed in Rhesus monkeys after oral administration of single 30 mg/kg dose; assay type: ADME, organism-based, Macaca mulatta; design: dose 30 mg/kg, route oral; settings: rhesus monkey; how it was run: as §1
Canis familiaris [3] = experiment: Area under plasma concentration vs time curve observed in female mongrel dogs after, iv administration of single 15 mg/kg dose; assay type: ADME, organism-based, Canis lupus familiaris; design: dose 15 mg/kg, route intravenous; settings: dog, in vivo
How it was run: (§2)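 Six female mongrel dogs (14-23 kg) fasted overnight, bladder catheterized; single 15 mg/kg solution doses by stomach tube (in water, total 500 mL) or cephalic vein (saline or pH 6.0 NaCl/phosphate/acetate buffer). Plasma sampled at intervals; activity by disk-plate agar diffusion against E. coli MB 3804, standards in dog serum or buffer. AUC μg min/mL, mean ± SEM; BA from iv vs po AUC and urinary recovery.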

Canis familiaris [4] = experiment: Area under plasma concentration vs time curve observed in female mongrel dogs after, oral administration of single 15 mg/kg dose; assay type: ADME, organism-based, Canis lupus familiaris; design: dose 15 mg/kg, route oral; settings: dog, in vivo; how it was run: as §2
[5] = Oral bioavailability in mouse; assay type: ADME, organism-based; settings: in vivo
How it was run: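 Male Cox mice given water and liquid diet overnight; 20 mg/kg in saline (2 mg/mL) sc or orally; urine from collection cages plus bladder contents over 2 h; activity by agar well assay with Bacillus subtilis ATCC 6633. Bioavailability from percent dose excreted in urine after oral vs parenteral dosing.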

[6] = Oral bioavailability in Rhesus monkey; assay type: ADME, organism-based, Macaca mulatta; settings: in vivo; how it was run: as §1
[7] = Oral bioavailability in dog (female mongrel); assay type: ADME, organism-based, Canis lupus familiaris; settings: in vivo; how it was run: as §2
[8] = dose in urine (24-h urine excretion) in female mongrel dogs after, oral administration of single 15 mg/kg dose; assay type: ADME, organism-based, Canis lupus familiaris; design: dose 15 mg/kg, route oral; settings: dog
How it was run: (§3)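 Female mongrel dogs (n=6), bladder catheter; urine collected at intervals after single 15 mg/kg iv or oral solution dose, frozen; antibiotic activity by disk-plate agar diffusion against E. coli MB 3804 with standards in pH 6.0 buffer; percent of dose recovered in urine.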

[9] = dose in urine (24-h urine excretion) in female mongrel dogs after, iv administration of single 15 mg/kg dose; assay type: ADME, organism-based, Canis lupus familiaris; design: dose 15 mg/kg, route intravenous; settings: dog; how it was run: as §3
Escherichia coli = experiment: Minimum inhibitory concentration against EC14 strain Escherichia coli; assay type: functional
Klebsiella aerogenes = experiment: Minimum inhibitory concentration against EB17 strain of Enterobacter aerogenes; assay type: functional
Klebsiella pneumoniae = experiment: Minimum inhibitory concentration against X68 strain of Klebsiella pneumoniae; assay type: functional
Mus musculus [10] = experiment: Efficacy against mouse infected ip with C203 strain of Streptococcus pyogenes, administered po to 19-21-g random sex ICR mice at 1 hr and 5 hr; assay type: functional
How it was run: (§4)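 ICR mice, random sex, 19-21 g, challenged ip with 50-500 LC50 from a frozen organism pool; compound given sc or po at 1 and 5 h after challenge, five 2-fold dose levels, eight mice per level; ED50 derived.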

Mus musculus [11] = experiment: Efficacy against mouse infected ip with C203 strain of Streptococcus pyogenes, administered sc to 19-21-g random sex ICR mice at 1 hr and 5 hr; assay type: functional; how it was run: as §4
Mus musculus [12] = experiment: Efficacy against mouse infected ip with park strain of Streptococcus pneumoniae administered po to 19-21-g random sex ICR mice at 1 hr and 5 hr; assay type: functional; how it was run: as §4
Mus musculus [13] = experiment: Efficacy against mouse infected ip with park strain of Streptococcus pneumoniae administered sc to 19-21-g random sex ICR mice at 1 hr and 5 hr; assay type: functional; how it was run: as §4
Mus musculus [14] = experiment: Efficacy against mouse infected ip with 3055 strain of Staphylococcus aureus, administered po to 19-21-g random sex ICR mice at 1 hr and 5 hr; assay type: functional; how it was run: as §4
Mus musculus [15] = experiment: Efficacy against mouse infected ip with 3055 strain of Staphylococcus aureus, administered sc to 19-21-g random sex ICR mice at 1 hr and 5 hr; assay type: functional; how it was run: as §4
Salmonella = experiment: Minimum inhibitory concentration against X514 strain of Salmonella; assay type: functional
[16] = Minimum inhibitory concentration against N9 strain of Shigella sonnei; assay type: functional
[17] = tested on: Staphylococcus epidermidis; experiment: Minimum inhibitory concentration against 222 strain of Staphylococcus epidermidis; assay type: functional
[18] = tested on: Staphylococcus epidermidis; experiment: Minimum inhibitory concentration against Epil strain of Staphylococcus epidermidis; assay type: functional
Staphylococcus aureus [19] = experiment: Minimum inhibitory concentration against S13E strain of Staphylococcus aureus; assay type: functional
Staphylococcus aureus [20] = experiment: Minimum inhibitory concentration against V41 strain of Staphylococcus aureus; assay type: functional
Staphylococcus aureus [21] = experiment: Minimum inhibitory concentration against X1.1 strain of Staphylococcus aureus; assay type: functional
Streptococcus pyogenes [22] = experiment: Minimum inhibitory concentration against Streptococcus pyogenes C203; assay type: functional
Haemophilus influenzae [23] = experiment: (§5) Minimum inhibitory concentration against sens CL strain of Haemophilus influenzae; assay type: functional
Haemophilus influenzae [24] = experiment: (§6) Minimum inhibitory concentration against res 76 strain of Haemophilus influenzae; assay type: functional
Streptococcus pneumoniae [25] = experiment: Minimum inhibitory concentration against Park strain of Streptococcus pneumoniae; assay type: functional
Staphylococcus aureus [26] = experiment: Minimum inhibitory concentration against 3055 strain of Staphylococcus aureus
Streptococcus pyogenes [27] = experiment: Minimum inhibitory concentration against C203 strain of Streptococcus pyogenes
Streptococcus pneumoniae [28] = experiment: Minimum inhibitory concentration against park strain of Streptococcus pneumoniae
[29] = Area under plasma concentration vs time curve observed in rats for 0-3 h; assay type: ADME; design: time < 3 hr; settings: rat
How it was run: (§7)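 Rats, jugular vein cannulated (two per group), test compound iv 20 mg/kg; probenecid 100 mg/kg iv 5 min before in treated groups. Heparinized plasma sampled at 5, 20, 40 min and 1, 2, 3 h, assayed microbiologically (B. subtilis agar well). AUC 0-3 h in μg min/mL; half-life in min.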

[30] = Bioavailability in rat; assay type: ADME, organism-based; settings: in vivo
How it was run: (§8)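 Male Wistar rats (200-300 g), jugular-cannulated, upper GI emptied by light cycle; 20 mg/kg in saline (6 mg/mL) sc or orally. Urine collected in wire-bottom cages, assayed by B. subtilis agar well method. Mean ± SD recovery with N and range; bioavailability = oral over mean sc recovery.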

[31] = Mean plasma levels in rats 1 hr after iv administration of 100 mg/kg of probenecid 5 min prior to test compound; assay type: ADME, organism-based; design: dose 100 mg/kg, route intravenous; settings: rat, read-out: Plasma level; how it was run: as §7
[32] = Mean plasma levels in rats 2 hr after iv administration of 100 mg/kg of probenecid 5 min prior to test compound; assay type: ADME, organism-based; design: dose 100 mg/kg, route intravenous; settings: rat, read-out: Plasma level; how it was run: as §7
[33] = Mean plasma levels in rats 3h after intravenous administration of 20 mg/kg of compound; assay type: ADME, organism-based; design: dose 20 mg/kg, route intravenous; settings: rat, read-out: Plasma level; how it was run: as §7
[34] = Mean plasma levels in rats 40 min after iv administration of 100 mg/kg of probenecid 5 min prior to test compound; assay type: ADME, organism-based; design: dose 100 mg/kg, route intravenous; settings: rat, read-out: Plasma level; how it was run: as §7
[35] = Mean plasma levels in rats at a time 5 min after iv administration of 100 mg/kg of probenecid 5 min prior to test compound; assay type: ADME, organism-based; design: dose 100 mg/kg, route intravenous; settings: rat, read-out: Plasma level; how it was run: as §7
[36] = Mean plasma levels in rats 20 min after iv administration of 100 mg/kg of probenecid 5 min prior to test compound; assay type: ADME, organism-based; design: dose 100 mg/kg, route intravenous; settings: rat, read-out: Plasma level; how it was run: as §7
[37] = Percent of urinary recovery in rats after, oral administration of single 20 mg/kg dose in solution (N,range); assay type: ADME, organism-based; design: dose 20 mg/kg, route oral; settings: rat, urine, read-out: Recovery; how it was run: as §8
[38] = Percent of urinary recovery in rats after, sc administration of single 20 mg/kg dose in solution (N,range); assay type: ADME, organism-based; design: dose 20 mg/kg, route subcutaneous; settings: rat, urine, read-out: Recovery; how it was run: as §8
[39] = Half-life of the compound; assay type: ADME; how it was run: as §7
[40] = as §5; assay type: functional
[41] = as §6; assay type: functional
in vivo = settings: rat

## O=C(Cc1csc2ccccc12)N[C@@H]1C(=O)N2C(C(=O)O)=C(Cl)CS[C@H]12
[1]
  AUC: 86800 ng·h/mL
[2]
  AUC: 1170 ng·h/mL
Canis familiaris [3]
  AUC: 29300 ng·h/mL
Canis familiaris [4]
  AUC: < 800 ng·h/mL
[5]
  bioavailability: 47%
[6]
  bioavailability: 1.3%
[7]
  bioavailability: < 3%
[8]
  dose excreted: 1.5%
[9]
  dose excreted: 20%
Escherichia coli
  MIC: 64 µg/mL (≈ 157 µM)
Klebsiella aerogenes
  MIC: > 128 µg/mL
Klebsiella pneumoniae
  MIC: 128 µg/mL (≈ 313 µM)
Mus musculus [10]
  ED50: 5.5 mg/kg
Mus musculus [11]
  ED50: 3.8 mg/kg
Mus musculus [12]
  ED50: 36.2 mg/kg
Mus musculus [13]
  ED50: 14.8 mg/kg
Mus musculus [14]
  ED50: 1.51 mg/kg
Mus musculus [15]
  ED50: 0.62 mg/kg
Salmonella
  MIC: 128 µg/mL (≈ 313 µM)
[16]
  MIC: 128 µg/mL (≈ 313 µM)
[17]
  MIC: 0.25 µg/mL (≈ 0.611 µM)
[18]
  MIC: 1 µg/mL (≈ 2.45 µM)
Staphylococcus aureus [19]
  MIC: 8 µg/mL (≈ 19.6 µM)
Staphylococcus aureus [20]
  MIC: 8 µg/mL (≈ 19.6 µM)
Staphylococcus aureus [21]
  MIC: 0.125 µg/mL (≈ 0.306 µM)
Streptococcus pyogenes [22]
  MIC: 0.06 µg/mL (≈ 0.147 µM)
Haemophilus influenzae [23]
  MIC: 1 µg/mL (≈ 2.45 µM)
Haemophilus influenzae [24]
  MIC: 0.25 µg/mL (≈ 0.611 µM)
Streptococcus pneumoniae [25]
  MIC: 0.125 µg/mL (≈ 0.306 µM)
Staphylococcus aureus [26]
  MIC: 0.25 µg/mL (≈ 0.611 µM)
Streptococcus pyogenes [27]
  MIC: 0.06 µg/mL (≈ 0.147 µM)
Streptococcus pneumoniae [28]
  MIC: 0.06 µg/mL (≈ 0.147 µM)

## CC1(C)S[C@@H]2[C@H](NC(=O)COc3ccccc3)C(=O)N2[C@H]1C(=O)O [PENICILLIN V]
[1]
  AUC: 43000 ng·h/mL
[2]
  AUC: 2330 ng·h/mL
Canis familiaris [3]
  AUC: 25300 ng·h/mL
Canis familiaris [4]
  AUC: 3000 ng·h/mL
[29]
  AUC at 3 h: 32000 ng·h/mL
[5]
  bioavailability: 29%
[30]
  bioavailability: 11.6%
[31]
  concentration at 1 h: 6800 ng/mL
[32]
  concentration at 2 h: 800 ng/mL
[33]
  concentration at 3 h: < 300 ng/mL
[34]
  concentration at 40 min: 14100 ng/mL
[35]
  concentration at 5 min: 59000 ng/mL
[36]
  concentration at 20 min: 30400 ng/mL
[6]
  bioavailability: 5.5%
[37]
  dose excreted: 2.6%
[38]
  dose excreted: 22.5%
[8]
  dose excreted: 4.9%
[9]
  dose excreted: 32%
[39]
  half-life: 19.4 min
Escherichia coli
  MIC: > 128 µg/mL
Klebsiella aerogenes
  MIC: > 128 µg/mL
Klebsiella pneumoniae
  MIC: > 128 µg/mL
Mus musculus [10]
  ED50: 0.62 mg/kg
Mus musculus [11]
  ED50: 0.16 mg/kg
Mus musculus [12]
  ED50: 2.8 mg/kg
Mus musculus [13]
  ED50: 2.1 mg/kg
Mus musculus [14]
  ED50: 0.5 mg/kg
Mus musculus [15]
  ED50: 0.04 mg/kg
Salmonella
  MIC: > 128 µg/mL
[16]
  MIC: > 128 µg/mL
[17]
  MIC: 0.06 µg/mL (≈ 0.171 µM)
[18]
  MIC: 0.125 µg/mL (≈ 0.357 µM)
Staphylococcus aureus [19]
  MIC: 16 µg/mL (≈ 45.7 µM)
Staphylococcus aureus [20]
  MIC: 32 µg/mL (≈ 91.3 µM)
Staphylococcus aureus [21]
  MIC: 0.06 µg/mL (≈ 0.171 µM)
Streptococcus pyogenes [22]
  MIC: 0.06 µg/mL (≈ 0.171 µM)
[40]
  MIC: 64 µg/mL (≈ 183 µM)
[41]
  MIC: > 128 µg/mL
Streptococcus pneumoniae [25]
  MIC: 16 µg/mL (≈ 45.7 µM)
In vivo
  bioavailability: 34%
Staphylococcus aureus [26]
  MIC: 0.04 µg/mL (≈ 0.114 µM)
Streptococcus pyogenes [27]
  MIC: 0.06 µg/mL (≈ 0.171 µM)
Streptococcus pneumoniae [28]
  MIC: 0.02 µg/mL (≈ 0.0571 µM)
